RORa activator – activates the human nuclear receptor RORA; activation, % at 10 µM; P35398; CHO-K1 Gal4-RORA LBD luciferase reporter, luminescence; percent increase over mock-subtracted basal signal; 1.5% of 65,000 active;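 active = activation above the mean of all tested compounds plus 3 SD, cut at about 49% in these data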;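 also: 0% = DMSO-treated RORA cells and 100% = added signal equal to DMSO minus mock-transfected cells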
Target sequence (P35398 whole entry, looked up, the tested form may be a part): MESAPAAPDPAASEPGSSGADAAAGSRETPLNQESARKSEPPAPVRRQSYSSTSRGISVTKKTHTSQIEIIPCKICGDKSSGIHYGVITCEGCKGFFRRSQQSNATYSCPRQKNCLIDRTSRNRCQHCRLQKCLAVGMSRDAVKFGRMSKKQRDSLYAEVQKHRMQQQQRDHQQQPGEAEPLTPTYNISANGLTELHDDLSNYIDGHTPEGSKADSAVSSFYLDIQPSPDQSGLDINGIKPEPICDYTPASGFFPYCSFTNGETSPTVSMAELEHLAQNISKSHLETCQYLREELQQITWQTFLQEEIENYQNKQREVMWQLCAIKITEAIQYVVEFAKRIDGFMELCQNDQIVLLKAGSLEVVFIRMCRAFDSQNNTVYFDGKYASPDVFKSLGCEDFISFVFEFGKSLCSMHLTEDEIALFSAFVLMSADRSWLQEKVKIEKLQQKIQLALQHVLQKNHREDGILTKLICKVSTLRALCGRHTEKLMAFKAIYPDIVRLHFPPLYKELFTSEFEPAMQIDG
SF-1 act – activators of human nuclear receptor SF-1 | 1.9% of 65,000 active | CHO-K1 Gal4-SF-1 LBD luciferase reporter; % increase over DMSO SF-1-specific signal | AID 522 | Q13285 | activation, % at 10 µM;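 active = activation above the mean activation of all tested compounds plus 3 SD, cut at about 50% in these data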
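Material: Gal4–SF-1 LBD one-hybrid luciferase reporter in CHO-K1 cells | Amount: 4,000 cells per well | Compound dosing: 10 µM single point, 1% DMSO | Schedule: 20 h compound treatment, 37 °C | Measured by: SteadyLite luciferase luminescence | Evaluation: Percent activation versus DMSO | Control set: DMSO-treated SF-1-transfected cells as negative, DMSO-treated mock-transfected cells lacking SF-1 as background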
HEK293 NFkB inh – lowers PMA/ionomycin-induced NF-kB signal in HEK293 cells; AID 465; HEK-293 NF-kB luciferase reporter, luminescence; inhibition, % at 3 µM; 0.21% of 62,000 active;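 active = inhibition above the mean of all tested compounds plus 3 SD, cut at about 40% in these data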;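 also: 0% = stimulated DMSO wells and 100% = 10 µM reference inhibitor 5653914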
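System – HEK-293 cells with stable firefly luciferase reporter driven by four HIV NF-kB elements · Doses – one dose, 3 µM · Schedule – 1 h compound pre-incubation, 16 h PMA/ionomycin at 37 °C · Technique – luminescence from luciferase substrate reagent · Measure – percent inhibition normalized per plate to DMSO and reference-inhibitor controls · Replicates – tested once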
MT1-MMP txn act – MT1-MMP promoter transcription activation. HT1080 MT1-MMP promoter luciferase reporter, luminescence, overnight; active compounds read high. activation factor at 10 µM. 0.16% of 86,000 active. AID 750;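 active = activation factor of at least 2 for MT1-MMP transcription at 10 µM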
Jurkat viability – reduces viability or proliferation of Jurkat cells; Jurkat E6.1 viability, ATP luminescence, 48 h; inhibition, % at 4 µM; 1.2% of 56,000 active; AID 463;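 active = inhibition above the mean inhibition of all tested compounds plus 3 SD, cut at about 28% in these data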
Active calls of the source: *; nt = no result given. Only some compounds are listed: those with a hit (about 2.9% of all), similar ones and a draw of the others.

SMILES	RORa activator	SF-1 act	HEK293 NFkB inh	MT1-MMP txn act	Jurkat viability
NC(=O)c1ccsc1NC(=O)c1ccc(S(=O)(=O)N2CCCCC2)cc1	78*	36	-14	1.3	3
CCCCN1CCc2c([nH]c3ccc(C)cc23)C1=O	51*	51*	-32	0.9	-6
CCOC(=O)C1CCN(C(=S)Nc2cc(OC)c(OC)cc2C(=O)OC)CC1	nt	nt	nt	1.1	nt
CCCCOC(=O)c1[nH]c2c(c1C)C(=O)CC(c1cc(OC)c(OC)c(OC)c1)C2 (centres undefined)	-64	-54	27	nt	46*
CCOC(=O)c1ccc(Oc2cc(C)nc(SC)n2)cc1	57*	31	17	0.8	75*
O=C(Nc1ccc(N2CCCCC2)c(Cl)c1)c1cccnc1	38	75*	36	1.7	33*
COc1ccc(-c2nnnn2-c2ccccc2OC)cc1	6	12	5	1.2	48*
Cc1ccc(-n2ncc(C(=O)NCc3ccc4c(c3)OCO4)c2NC(=O)c2ccco2)cc1C	11	7	0	1	1
O=C(Oc1ccc2c(c1)OCO2)c1cc2c(s1)CCC2	-18	-8	2	1.2	43*
CCN(CC)c1ccc2cc(-c3nnc(-c4ccncc4)o3)c(=O)oc2c1	25	73*	nt	1.4	nt
CCCN(CCC)C(=O)c1cc(-c2ccc3c(c2)OCO3)nc2ccccc12	nt	nt	nt	1.5	nt
Cc1nc(NC(=O)CSc2ccccc2N)sc1C	17	11	-4	1.1	1
Cc1ccc2cc3cc(C(=O)N(C)C4CCCCC4)oc3nc2c1	35	77*	-25	1.7	5
Cc1c(NC(=O)CCc2ccc(S(=O)(=O)N3CCOCC3)cc2)c(=O)n(-c2ccccc2)n1C	-7	-3	9	1.2	nt
Cn1c(C(=O)Nc2ccc3c(c2)OCO3)cc2sccc21	38	79*	-20	1.2	2
Cc1ncsc1C(=O)Nc1nc2c(s1)CC(C)CC2 (centres undefined)	56*	62*	-27	1.1	4
CCC1=C(OC(=O)N(CC)CC)N2C(=O)OC(=NCCOC)[C@]2(C)[C@H]2C1=CC[C@H]1C(=O)N(C)C(=O)[C@H]12	nt	nt	nt	1.1	nt
Fc1cccc(Nc2ncnc3c2cnn3-c2ccccc2)c1	102*	57*	-10	1.3	10
O=C(Nc1nnc(C23CC4CC(CC(C4)C2)C3)s1)c1ccco1	91*	21	-43	2*	-5
COCCNC(=O)c1cc2c(=O)n(C)c3ccccc3c2n1C	-2	-11	11	1.1	-3
Cc1nn(-c2nc3ccccc3[nH]2)c(N)c1-c1ccccc1	54*	31	-77	1.8	-2
O=C(Nc1nnc(-c2cccs2)o1)c1cccc(C(F)(F)F)c1	-1	4	0	1.1	64*
CC(C)n1nc(C(=O)Nc2nnc(SCc3c(Cl)cccc3Cl)s2)c2ccccc2c1=O	nt	nt	nt	1.1	nt
CCCCN(C(=O)c1c(C)[nH]c(C(=O)OCC)c1C)c1ccccc1	23	1	2	1.1	7
O=C(NC(=O)c1ccc(Cl)cc1)Nc1cc(N2CCCCC2)ncn1	12	6	1	1.1	2
SMILES	RORa activator	SF-1 act	HEK293 NFkB inh	MT1-MMP txn act	Jurkat viability
CCCc1cc(C(=O)NCC(C)C)no1	10	24	2	1.5	0
Cc1ccc(C(=O)CSC2=C(C#N)C(c3ccco3)C3=C(CCCC3=O)N2)cc1 (centres undefined)	17	-2	nt	0.7	nt
Cc1ccc(C2NC(=O)c3ccccc3N2)s1 (centres undefined)	77*	89*	-17	0.6	75*
N/C(=N\O)c1ccc(NC(=O)c2cccs2)cc1	36	52*	-20	1.5	4
Cn1c(SCc2ccccc2)nnc1-c1ccc2c(c1)OCO2	55*	36	10	1.4	3
O=S1(=O)C=C(Sc2nc3cc(Cl)ccc3o2)c2ccccc21	-75	-71	32	1.2	99*
O/N=C/c1cn(-c2ccccc2)nc1-c1ccc2c(c1)OCCO2	nt	nt	nt	1.4	nt
CCOC(=O)C1=C(COc2ccccc2)NC(=O)NC1c1ccc(C#N)cc1 (centres undefined)	nt	nt	nt	1.1	nt
CC(C)c1cc(C(=O)NC2CCCCC2)no1	11	54*	-10	1.8	-1
CCC/C(O)=C1\C(=O)CC(C)(C)CC1=Nc1ccc(OC)cc1OC	7	1	21	nt	86*
Cc1nn(-c2nc3ccccc3s2)c(N)c1Sc1ccc(F)cc1	26	63*	15	1.9	6
CCOC(=O)c1ccccc1NC(=O)CSc1nc2ccccc2o1	-9	4	3	1.1	-1
O=c1c(-c2ccccc2)n[nH]c2ccccc12	31	75*	-29	1.1	7
CC(C)=CC1C=C(C)C(C)C2C(=O)NNC(=O)C12 (centres undefined)	nt	nt	nt	1	nt
CC(NC(=O)c1cccc(F)c1)C(c1cccs1)N1CCN(C)CC1 (centres undefined)	-3	-4	6	1.1	-6
CCOc1ccc(C2CC(=O)c3c([nH]c(C(=O)OC)c3C)C2)cc1OC (centres undefined)	13	4	8	nt	nt
Cc1c(C(=O)Nc2ccccc2)sc2nc(-c3ccccc3)cn12	58*	54*	-5	nt	9
c1ccc(-n2ncc3c2ncn2cnnc32)cc1	-12	-3	21	1.1	-2
COc1nc(-c2ccccc2)ccc1-c1noc(COc2ccccc2)n1	-10	-11	12	1	0
CN(C)C(=O)CCc1nc(-c2ccc(C(C)(C)C)cc2)no1	-82	-83	16	0.9	4
Cc1cc(NC(=O)c2noc3c2CCCCC3)no1	58*	39	4	1.7	-1
O=C(c1cc2c(s1)CCCC2)N1CCN(Cc2ccc3c(c2)OCO3)CC1	28	-4	9	1.2	-7
CCOc1ccc(-c2nc(CSCC(=O)NCc3ccco3)c(C)o2)cc1	-94	-94	83*	0.7	1
CN(C)CC(C(=O)c1ccccc1)c1ccccc1 (centres undefined)	-43	-68	32	0.3	101*
Cc1cc(NCCOCCO)n2ncc(-c3ccc(Cl)cc3)c2n1	89*	9	-66	1.2	9
SMILES	RORa activator	SF-1 act	HEK293 NFkB inh	MT1-MMP txn act	Jurkat viability
CC1=C(C)CS(=O)N(S(=O)(=O)c2ccc(Cl)cc2)C1 (centres undefined)	-26	-34	-9	1.2	69*
CCCc1noc(-c2ccc(-c3ccccc3)cc2)n1	57*	55*	-43	1	1
Cc1ccccc1Nc1nc(N)nc(COC(=O)c2cccn2C)n1	60*	66*	-46	1.4	6
Cc1ccc(-c2nn(CC(N)=O)c(=O)c3ccccc23)cc1S(=O)(=O)N(C)C	nt	nt	nt	1.1	nt
Cc1nc(NCc2ccco2)c2c3c(sc2n1)CCC3	-7	-11	-16	1.6	36*
CCCOC(=O)Nc1nc2ccccc2o1	34	58*	-11	1.5	3
CC(C)(C)c1cc(C(c2cccnc2)N2CCN(CCO)CC2)cc(C(C)(C)C)c1O (centres undefined)	13	-34	3	nt	-2
O=C(CSCC(=O)N1CCOCC1)Nc1nc(-c2ccc3c(c2)OCO3)cs1	52*	48	7	1.5	-5
